BaF3 tox: counter-screen for JAK2V617F inhibitors: parental Ba/F3 viability inhibitors; CellTiter-Glo ATP luminescence; AID 1486; inhibition, % at 5.6 µM; 220,000 compounds, 1.1% hits;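 active = inhibition above a per-campaign cutoff, the mean inhibition of all tested compounds plus 3 SD, cut at about 27% in these data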;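 note: 0% = DMSO wells and 100% = JAK Inhibitor I control wells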
Ba/F3 V617F tox: reduce viability of Ba/F3 cells dependent on JAK2V617F; 220,000 compounds, 1.1% hits; inhibition, % at 5.6 µM; Ba/F3 EpoR-JAK2V617F viability, ATP luminescence;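 active = inhibition above the campaign mean plus 3 SD over all tested compounds, cut at about 24% in these data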;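 note: cytokine-independent growth of Ba/F3 cells driven by EpoR plus mutant JAK2; 0% = DMSO-treated cells and 100% = JAK inhibitor I control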
MT stabilizer: stabilizes microtubules in HeLa cells; % tubulin-high responders, % at 10 µM; HeLa tubulin immunostaining HCS, 24 h; share of cells brighter than vehicle mean+2SD; 200,000 compounds, 0.83% hits;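 active = plate Z-score above 3 for both tubulin-high and condensed-nucleus cell shares, with cell loss under 80%, at 10 µM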;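 note: anti alpha tubulin signal scored within the nucleus-defined area of each cell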
IEC-6 cytotox: counter-screen for KLF5 inhibitors: cytotoxicity in IEC-6 cells. IEC-6 cytotoxicity, luminescence viability. inhibition, % at 5 µM. 290,000 compounds, 0.78% hits. AID 1825; in the data active = inhibition above about 22%;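 note: 0% = plate median of test compound wells and 100% = cytotoxic reference compound wells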
b-catenin transl: beta-catenin nuclear translocation modulation | HeLa beta-catenin nuclear translocation, immunofluorescence imaging | nuclear translocation activity, % at 5 µM | 190,000 compounds, 0.3% hits | AID 1665;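 active = nuclear translocation activity above 50% at 5 µM, with a well cell count of 50 or more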;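 note: per-cell ratio of nuclear to cytoplasmic median beta-catenin stain intensity; plate controls were DMSO negative control for no effect and GSK-3 inhibitor IX positive control for full effect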
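Test system: human HeLa cells, native beta-catenin. Compound dosing: 5 µM primary single dose, 0.1% DMSO, 0.02–20 µM confirmation series. Incubation: compound exposure 24 h at 37°C. Detection: beta-catenin immunostaining with DAPI counterstain, 20x imaging, 6 fields/well. Read-out basis: Nuclear/cytoplasmic beta-catenin signal ratio, % activation.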
APP 5UTR inh: APP translation inhibition | SH-SY5Y APP 5'UTR-luciferase reporter, luminescence | inhibition, % at 2 µM | 190,000 compounds, 0.82% hits | AID 1285;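 active = inhibition above a set limit, derived from the sample mean plus 3 SD, cut at about 45% in these data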
Starred values were filed as active, the others as inactive. An excerpt weighted towards active compounds, which were near 2.2% of everything screened.

For CC(=O)O[C@H]1C(=O)[C@@]2(C)[C@H]([C@H](OC(=O)c3ccccc3)[C@]3(O)C[C@H](OC(=O)[C@H](O)C(NC(=O)c4ccccc4)c4ccccc4)C(C)=C1C3(C)C)[C@]1(OC(C)=O)CO[C@@H]1C[C@@H]2O (some centres undefined) the results were b-catenin transl 69*.
For COc1cccc2sc(Nc3nnc(-c4ccc(F)cc4)o3)nc12 the results were BaF3 tox 3, Ba/F3 V617F tox -1, MT stabilizer 9, IEC-6 cytotox -2, b-catenin transl 0 and APP 5UTR inh -10.
`COc1ccc(CNC(=S)Nc2cc(C)ccc2C)cc1` gave BaF3 tox 4, Ba/F3 V617F tox -2, MT stabilizer 2, IEC-6 cytotox -2, b-catenin transl 0 and APP 5UTR inh 70*.
For COc1ccc(N(CC(=O)N2CCC(C(N)=O)CC2)S(=O)(=O)c2ccccc2)cc1 the results were IEC-6 cytotox 6.
Screening O=C(N/N=C/c1c(O)ccc2ccccc12)c1cccc(C(F)(F)F)c1 returned BaF3 tox 6, Ba/F3 V617F tox 4, MT stabilizer 9, IEC-6 cytotox 10, b-catenin transl -2 and APP 5UTR inh 79*.
For COc1cccc(-c2nnc3sc(-c4ccccc4)nn23)c1 the results were BaF3 tox 5, Ba/F3 V617F tox -3, MT stabilizer 5, IEC-6 cytotox 0, b-catenin transl -9 and APP 5UTR inh -39.
`O=[N+]([O-])c1ccc(Oc2cccc3cccnc23)c([N+](=O)[O-])c1` gave BaF3 tox 7, Ba/F3 V617F tox -1, MT stabilizer 7, IEC-6 cytotox 8, b-catenin transl 3 and APP 5UTR inh -8.
Screening Cc1ccc2[nH]c(C)cc(=S)c2c1 returned BaF3 tox 4, Ba/F3 V617F tox 0, MT stabilizer 23*, IEC-6 cytotox -1, b-catenin transl 2 and APP 5UTR inh -1.
Screening COc1cc(NC(=S)NC(=O)c2cc(C)cc(C)c2)ccc1NC(=O)c1cccs1 returned BaF3 tox 5, Ba/F3 V617F tox -4, MT stabilizer 1, IEC-6 cytotox 0 and b-catenin transl -1.
For COc1cc(/C=N/n2cnc3scc(-c4cccs4)c3c2=O)cc(OC)c1OC the results were BaF3 tox 4, Ba/F3 V617F tox 0, MT stabilizer 30*, IEC-6 cytotox -5, b-catenin transl 2 and APP 5UTR inh 1.
`COC(=O)Oc1ccc(/C=C/C(=O)OC(C)C)cc1OC(=O)OC` gave BaF3 tox 35*, Ba/F3 V617F tox 71*, MT stabilizer 6, IEC-6 cytotox 13, b-catenin transl 5 and APP 5UTR inh 37.
Cc1ccc(-c2c[n+]3c(n2-c2ccccc2)CCC3)cc1 was read as BaF3 tox 65*, Ba/F3 V617F tox 82*, IEC-6 cytotox 22 and b-catenin transl 2.
COc1ccc(/C=N/n2cnn(Cc3ccccc3Cl)c2=S)cc1 was read as BaF3 tox 2, Ba/F3 V617F tox -2, MT stabilizer 6, IEC-6 cytotox -4, b-catenin transl -1 and APP 5UTR inh 80*.
Screening CCOC(=O)C1CCN(S(=O)(=O)c2cccc3nonc23)CC1 returned BaF3 tox 5, Ba/F3 V617F tox 1, MT stabilizer 3, IEC-6 cytotox -2, b-catenin transl -2 and APP 5UTR inh -7.
Cc1cc(C(F)(F)F)n(-c2nc(C(=O)N/N=C/c3ccc(F)cc3)cs2)n1 was read as BaF3 tox 1, Ba/F3 V617F tox -4, MT stabilizer 49*, IEC-6 cytotox 1 and APP 5UTR inh -7.
`COc1cc(/C=N/NC(N)=S)ccc1OC(=O)c1ccc(C)cc1` gave BaF3 tox 2, Ba/F3 V617F tox -1, MT stabilizer 3, IEC-6 cytotox -2, b-catenin transl 3 and APP 5UTR inh -6.
For CC(=O)C1=C(C)Nc2ncnn2C1c1ccccc1F (centres undefined) the results were IEC-6 cytotox 1.
`COc1cccc(Nc2nc(N)nc(CCl)n2)c1` gave BaF3 tox -4, Ba/F3 V617F tox -4, IEC-6 cytotox 3 and b-catenin transl 0.
Cc1c(Cl)ccc(S(=O)(=O)NCCCn2ccnc2)c1Cl was read as IEC-6 cytotox -1.
Cc1nc2ccccc2n1CC(O)COc1ccc(Br)cc1 (centres undefined) was read as BaF3 tox 2, Ba/F3 V617F tox 0, MT stabilizer 1, IEC-6 cytotox 5, b-catenin transl 0 and APP 5UTR inh 7.
For COc1ccccc1-n1c(CCC(=O)O)ccc1-c1ccccc1 the results were IEC-6 cytotox 1.
O=C(O)c1ccccc1Nc1ccc([N+](=O)[O-])cc1 was read as BaF3 tox 44*, Ba/F3 V617F tox 45*, MT stabilizer 7, IEC-6 cytotox 20, b-catenin transl 6 and APP 5UTR inh -2.
Screening COc1ccc(-c2cn(-c3ccc(Br)cc3)c3[n+]2CCS3)cc1 returned BaF3 tox 78*, Ba/F3 V617F tox 65*, MT stabilizer 4, IEC-6 cytotox 2, b-catenin transl -1 and APP 5UTR inh -7.
Cc1cccn2c(=O)c3cc(C(=O)NCCN4CCOCC4)c(=N)n(Cc4ccc(F)cc4)c3nc12 was read as IEC-6 cytotox 7.
Screening C=CCOC(=O)C1=C(C)NC(SCC(N)=O)=C(C#N)C1c1ccc(C)cc1 (centres undefined) returned BaF3 tox 1, Ba/F3 V617F tox -1, IEC-6 cytotox -4 and b-catenin transl -3.
Screening Nc1c(Cl)ncnc1N/N=C/c1cccnc1 returned BaF3 tox 19, Ba/F3 V617F tox 4, IEC-6 cytotox 1 and b-catenin transl 0.
Screening Cc1ccc[n+](CC(=O)c2ccccc2)c1 returned IEC-6 cytotox -5.
Screening COc1cc(/C=N/NC(=O)c2ccccc2Cl)ccc1Oc1ccc([N+](=O)[O-])cn1 returned BaF3 tox -1, Ba/F3 V617F tox -3, MT stabilizer 17*, IEC-6 cytotox 8, b-catenin transl 2 and APP 5UTR inh 15.
`CC1(C)N=C(N)NC(Nc2ccc(Br)cc2)=N1` gave BaF3 tox 35*, Ba/F3 V617F tox 9, MT stabilizer 3, IEC-6 cytotox 2, b-catenin transl 0 and APP 5UTR inh -9.
`CN(Cc1ccccc1)C(=O)COC(=O)c1cncc(Br)c1` gave BaF3 tox 12, Ba/F3 V617F tox -2, MT stabilizer 1, IEC-6 cytotox -4, b-catenin transl 5 and APP 5UTR inh 10.
For CCOc1ccc(NC(=O)CC)cc1 the results were BaF3 tox 5, Ba/F3 V617F tox -2, MT stabilizer 1, IEC-6 cytotox -2, b-catenin transl 0 and APP 5UTR inh 9.
`CCCCOc1ccccc1NC(=O)Cn1c(-c2nonc2N)nc2ccccc21` gave BaF3 tox 9, Ba/F3 V617F tox 2, MT stabilizer 27*, IEC-6 cytotox 1, b-catenin transl 0 and APP 5UTR inh 90*.
Screening Cc1c(Cl)cccc1N=C(N)N=C(N)N returned BaF3 tox 81*, Ba/F3 V617F tox 2, MT stabilizer 3, IEC-6 cytotox 3, b-catenin transl 0 and APP 5UTR inh 6.
Screening C1=C2C[N+]3(CCCC3)CC2Cc2ccc3ccccc3c21 (centres undefined) returned BaF3 tox 55*, Ba/F3 V617F tox 64*, MT stabilizer 1, IEC-6 cytotox 2 and APP 5UTR inh 12.
